27 compounds from ChEMBL document CHEMBL1129604, “Design, synthesis, and evaluation of nonpeptidic inhibitors of human rhinovirus 3C protease” (J Med Chem, 1996) can be followed below.

Assay [1] concerns the target T1, Human rhinovirus A protease (Human rhinovirus sp., UniProt Q4U254).
T1 sequence (Q4U254 whole entry): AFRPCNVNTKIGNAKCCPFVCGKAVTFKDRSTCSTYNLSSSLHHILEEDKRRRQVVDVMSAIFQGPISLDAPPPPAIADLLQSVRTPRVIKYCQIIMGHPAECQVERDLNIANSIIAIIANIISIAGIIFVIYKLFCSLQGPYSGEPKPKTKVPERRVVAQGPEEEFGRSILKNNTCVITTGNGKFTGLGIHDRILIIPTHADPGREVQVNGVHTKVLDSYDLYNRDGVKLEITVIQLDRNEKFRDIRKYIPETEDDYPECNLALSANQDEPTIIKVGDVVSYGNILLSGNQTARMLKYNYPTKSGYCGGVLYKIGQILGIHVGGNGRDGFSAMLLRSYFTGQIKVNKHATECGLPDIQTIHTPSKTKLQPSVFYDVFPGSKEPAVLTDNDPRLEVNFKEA
The assay is described as follows: Inhibition of human rhinovirus 3C protease. Further details: species or system Rhinovirus B. The essentials:
(§1)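 Buffer was 50 mM Tris pH 7.6, 1 mM EDTA, 2% DMSO at 30 °C. Enzyme and inhibitor were preincubated 10 min before substrate start. Fluorescence ex 336/em 490 nm. Ki came from nonlinear fit of initial velocity versus inhibitor.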

The test system of assay [2] is HeLa. The experiment in a line: Compound was tested for the antiviral activity against Human Rhinovirus -14(HRV-14) in HeLa cells. It counts as functional, cell-based. An outline of the steps: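 Cell protection assay in HI-HeLa cells (MEM, 10% FBS). Cells were infected with HRV-14 at moi 0.13, resuspended at 8 × 10^5 cells/mL and incubated with compound for two days. XTT/PMS formazan was read at 450/650 nm. EC50 is the concentration restoring formazan to 50% of compound-free uninfected cells.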

Assay [3] relates to HeLa. The experiment in a line: Compound was tested for the 50% toxic concentration against Human Rhinovirus-14 (HRV-14) in Hela cells. The settings on record: read-out: TC50 (the source's name). It counts as functional. The essentials:
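HI-HeLa cells in MEM with 10% FBS, mock-infected with medium only, resuspended at 8 × 10^5 cells/mL and incubated with compound. After two days, XTT/PMS was added and formazan was read at 450/650 nm. CC50 is the concentration lowering formazan to 50% of compound-free uninfected cells.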

For assay [4], the target named is Prothrombin (Homo sapiens) (UniProt P00734). The experiment in a line: (§2) Percentage inhibition of human thrombin at 100 uM conc of drug.
In assay [5] the test system is Enterovirus. The experiment in a line: Compound was tested for the inhibitory activity of compound towards human rhinovirus-89 3C protease. The format is functional, organism-based. The essentials: (§3)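 3CP from HRV-16, -2 or -89 was cloned from infected-HeLa cDNA (3A C-terminus–3B–3C region), expressed in E. coli and purified. The same FRET assay (1 μM DABCYL/EDANS peptide, 50 mM Tris pH 7.6, 1 mM EDTA, 2% DMSO, 30 °C, 10 min preincubation) was run at 100–200 nM enzyme. Ki was obtained by nonlinear regression of initial velocities.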

Assay [6] has as its system Enterovirus. The assay is described as follows: Compound was tested for the inhibitory activity of compound towards human rhinovirus-2 3C protease. It counts as functional, organism-based. An outline of the steps:
as §3

Assay [7] has as its target T2, Serine protease 1 (Bos taurus) (UniProt P00760).
T2 sequence (whole entry): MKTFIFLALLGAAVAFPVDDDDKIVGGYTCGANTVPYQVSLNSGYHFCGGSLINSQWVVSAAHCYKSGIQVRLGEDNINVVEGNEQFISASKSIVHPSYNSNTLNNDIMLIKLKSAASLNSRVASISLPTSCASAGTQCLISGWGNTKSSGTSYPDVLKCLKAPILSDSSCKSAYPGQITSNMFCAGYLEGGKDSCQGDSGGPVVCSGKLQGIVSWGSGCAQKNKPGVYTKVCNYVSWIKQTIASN
The experiment in a line: (§4) Percentage inhibition of bovine trypsin at 100 uM conc of drug.

Assay [8] in a line: Percentage inhibition of Cathepsin (human liver) at 10 uM conc of drug.
In assay [9] the target is T3, Neutrophil elastase (Homo sapiens) (UniProt P08246).
T3 sequence (whole entry): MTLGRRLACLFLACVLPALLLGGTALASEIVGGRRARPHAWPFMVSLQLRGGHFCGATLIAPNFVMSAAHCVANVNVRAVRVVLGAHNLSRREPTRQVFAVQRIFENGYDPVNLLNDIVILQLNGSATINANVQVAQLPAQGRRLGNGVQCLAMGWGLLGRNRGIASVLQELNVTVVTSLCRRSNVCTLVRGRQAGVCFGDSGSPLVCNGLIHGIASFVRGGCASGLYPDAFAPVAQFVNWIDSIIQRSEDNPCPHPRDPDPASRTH
The experiment in a line: (§5) Percentage inhibition of Pancreatic elastase at 100 uM conc of drug.

Assay [10] has as its system Enterovirus. The experiment in a line: Compound was tested for the inhibitory activity of compound towards human rhinovirus 3C protease. It counts as functional, organism-based. The essentials: as §1
For assay [11], the system named is Enterovirus. The assay is described as follows: Compound was tested for the inhibitory activity of compound towards human rhinovirus-16 3C protease. It counts as functional, organism-based. An outline of the steps: as §3
For assay [12], the target named is Chymotrypsinogen A (Bos taurus) (UniProt P00766). The assay is described as follows: Percentage inhibition of bovine chymotrypsin at 50 uM conc of drug.
Assay [13] can be described thus: Theuraptic index was reported. It counts as functional. An outline of the steps:
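TI is CC50 (uninfected HI-HeLa, XTT formazan) divided by EC50 (HRV-14-infected HI-HeLa, moi 0.13, two days, XTT read at 450/650 nm).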

A short description of assay [14]: (§6) Percentage inhibition of Cathepsin (human liver) at 100 uM conc of drug.
In assay [15] the target is Chymotrypsinogen A (Bos taurus) (UniProt P00766). The experiment in a line: (§7) Percentage inhibition of bovine chymotrypsin at 100 uM conc of drug.
Assay [16] concerns the target T2, Serine protease 1 (Bos taurus). The assay is described as §4. The format is functional.
The nature of assay [17]: as §6. The format is functional.
In assay [18] the target is T3, Neutrophil elastase (Homo sapiens). Described as §5. The format is functional.
Assay [19] addresses Chymotrypsinogen A (Bos taurus) (UniProt P00766). Described as §7. It counts as functional.
The target of assay [20] is Prothrombin (Homo sapiens) (UniProt P00734). Described as §2. The format is functional.

With `CN1C(=O)C(=O)c2cc([N+](=O)[O-])ccc21`, the affinity in assay [1], expressed as Ki, was 9.7 µM.
In the case of `CN1C(=O)C(=O)c2cc(C(=O)O)ccc21`, affinity in [1] was put at a Ki of 10 µM. This compound also gave an EC50 in the assay on HeLa [2] above 100 µM. In addition, the CC50 in the assay with HeLa [3] was above 100 µM.
In assay [1], `COc1cc(CN2C(=O)C(=O)c3cc(C(N)=O)ccc32)cc(OC)c1` displayed an inhibition constant (Ki) of 0.025 µM.
Regarding `NC(=O)c1ccc2c(c1)C(=O)C(=O)N2Cc1ccc2ccccc2c1`, the affinity in assay [1] corresponds to a Ki of 0.004 µM. For the same compound, the EC50 in the assay with HeLa [2] was above 10 µM. Also, the CC50 in the assay with HeLa [3] amounted to 10 µM.
As to `CNC(=O)c1ccc2c(c1)C(=O)C(=O)N2C`, the Ki in [1] stood at 12 µM.
Take `NC(=O)c1ccc2c(c1)C(=O)C(=O)N2Cc1cc2ccccc2s1`: the inhibition in assay [4] came out at 0%; in [7], 0%; in assay [8] it was 0%; in assay [9], 0%; in assay [12], 25%. In addition, the inhibition constant Ki turned out to be 0.0011 µM with Enterovirus [5], 0.0052 µM in the assay on Enterovirus [6], 0.002 µM with Enterovirus [10] and 0.012 µM with Enterovirus [11]. In addition, the half-maximal effective concentration (EC50) in the assay with HeLa [2] is above 5.6 µM. Besides, in the assay on HeLa [3], the CC50 turned out to be 5.6 µM.
Compound `CN1C(=O)C(=O)c2cc(C#N)ccc21` yielded a Ki in assay [1] of 51 µM.
`CN1C(=O)C(=O)c2cc(I)ccc21` displayed a Ki in assay [1] of 30 µM. In the assay on HeLa [2], this compound gave an EC50 of 71 µM. For the same compound, the CC50 in the assay on HeLa [3] is above 100 µM. This compound also had a TI in assay [13] above 1.
For `CN1C(=O)C(=O)c2cc(Cl)ccc21`, affinity in [1] was put at a Ki of 59 µM.
The same measure, in the same setting: the figure for `COc1ccc2cc(CN3C(=O)C(=O)c4cc(C(N)=O)ccc43)ccc2c1` is 0.003 µM.
On to `NC(=O)c1ccc2c(c1)C(=O)C(=O)N2Cc1ccccc1`, for which the inhibitory constant (Ki) in [1] came to 0.019 µM. In the assay on HeLa [2], this compound returned an EC50 of 14.1 µM. Moreover, in the assay on HeLa [3], the CC50 was found to be 50.1 µM. Besides, the TI in [13] was determined as 3.5.
In assay [1], `NC(=O)c1ccc2c(c1)C(=O)C(=O)N2Cc1cc(O)cc(O)c1` returned a Ki of 0.004 µM. The compound further registered a concentration giving a half-maximal response (EC50) with HeLa [2] above 100 µM. The CC50 in the assay with HeLa [3] was above 100 µM.
`CN1C(=O)C(=O)c2cc(C(N)=O)ccc21`: the inhibition in [4], in assay [14], in assay [7], in assay [9] and in assay [15] was 0% each time. In addition, the inhibition constant (Ki) stood at 0.035 µM with Enterovirus [5], 0.077 µM in the assay with Enterovirus [6], 0.051 µM with Enterovirus [10] and 0.04 µM in the assay on Enterovirus [11]. Besides, in the assay with HeLa [2], the concentration giving a half-maximal response (EC50) is 66 µM. Besides, the CC50 in the assay on HeLa [3] was 270 µM. This compound also came in with a TI in assay [13] of 4.
Take `CN1C(=O)C(=O)c2ccccc21`: in assay [1], the Ki was above 100 µM.
In assay [1], `NC(=O)c1ccc2c(c1)C(=O)C(=O)N2CCCc1ccccc1` showed a Ki of 0.027 µM. In the assay with HeLa [2], this compound yielded an EC50 above 7.1 µM. In the assay with HeLa [3], the CC50 was 7.1 µM.
Compound `CC(=O)c1ccc2c(c1)C(=O)C(=O)N2C` returned a Ki in assay [1] of 1.2 µM.
The same measure, in the same setting: as for `NC(=O)c1ccc2c(c1)C(=O)C(=O)N2Cc1ccc2cc(O)ccc2c1`, the figure is 0.004 µM.
Same read-out and setting: the figure for `CN1C(=O)C(=O)c2cc([S+](C)[O-])ccc21` (configuration not stated) is 8.2 µM.
On to `NC(=O)c1ccc2c(c1)C(=O)C(=O)N2Cc1cccc(O)c1`, for which the inhibition constant (Ki) in [1] was 0.011 µM. The EC50 with HeLa [2] was above 20 µM. The CC50 with HeLa [3] was 20 µM.
Turning to `NC(=O)c1ccc2c(c1)C(=O)C(=O)N2C/C=C/c1ccccc1`, the inhibition in [16] stood at 0%; in assay [18], 40%; in [19], 67%; in [20] it was 34%. For the same compound, 100 µM produced 27% inhibition in [17]. This compound came in with a concentration for a half-maximal effect (EC50) in the assay with HeLa [2] of 6.3 µM. Moreover, the CC50 in the assay on HeLa [3] was 9.6 µM. Moreover, the TI in assay [13] was 1.5. Further, in the assay with Enterovirus [10], the Ki stood at 0.011 µM.
Regarding `CN(C)C(=O)c1ccc2c(c1)C(=O)C(=O)N2C`, the affinity in assay [1], expressed as Ki, was 33 µM.
`NC(=O)c1ccc2c(c1)C(=O)C(=O)N2Cc1ccc(-c2ccccc2)cc1` showed a Ki in [1] of 0.048 µM.
The compound `COc1cccc(CN2C(=O)C(=O)c3cc(C(N)=O)ccc32)c1` yielded a Ki in assay [1] of 0.029 µM. The half-maximal effective concentration (EC50) in the assay with HeLa [2] is above 20 µM. Besides, the CC50 in the assay on HeLa [3] came out at 20 µM.
Turning to `COC(=O)c1ccc2c(c1)C(=O)C(=O)N2C`, affinity in [1] was put at a Ki of 30 µM. The EC50 with HeLa [2] was 56 µM. The CC50 in the assay on HeLa [3] is above 100 µM. The TI in [13] was above 2.
As to `CN1C(=O)C(=O)c2cc(C(N)=S)ccc21`, the Ki in [1] stood at 11 µM.
For the compound `Cc1ccc(CN2C(=O)C(=O)c3cc(C(N)=O)ccc32)cc1`, the Ki in [1] is 0.01 µM.
Same read-out and setting: as for `Cc1ccc(CN2C(=O)C(=O)c3cc(C(N)=O)ccc32)cc1C`, the figure is 0.006 µM.

In general, Ki refers to the equilibrium dissociation constant of an inhibitor or competing ligand from its target. Lower therefore signals a stronger hold on the target. As a reminder, the EC50 is the concentration that produces a half-maximal response. A low value points to an effect from little substance. As usually defined, the inhibition is the percentage by which the read-out fell short of the control. The low end stands for a weak effect, the high end for a strong effect.
